According to ChEMBL document CHEMBL4842367, “Strategies toward Discovery of Potent and Orally Bioavailable Proteolysis Targeting Chimera Degraders of Androgen Receptor for the Treatment of Prostate Cancer” (J Med Chem, 2021):

Tests used:
[1] = biological target: T1, Protein cereblon/Androgen receptor (Homo sapiens, UniProt P10275+Q96SW2); assay: Protac activity at CRBN/AR in human VCaP cells assessed as induction of AR degradation at 0.001 uM measured after 24 hrs by western blot analysis relative to control; format: cell-based
T1 sequence (P10275 whole entry, looked up): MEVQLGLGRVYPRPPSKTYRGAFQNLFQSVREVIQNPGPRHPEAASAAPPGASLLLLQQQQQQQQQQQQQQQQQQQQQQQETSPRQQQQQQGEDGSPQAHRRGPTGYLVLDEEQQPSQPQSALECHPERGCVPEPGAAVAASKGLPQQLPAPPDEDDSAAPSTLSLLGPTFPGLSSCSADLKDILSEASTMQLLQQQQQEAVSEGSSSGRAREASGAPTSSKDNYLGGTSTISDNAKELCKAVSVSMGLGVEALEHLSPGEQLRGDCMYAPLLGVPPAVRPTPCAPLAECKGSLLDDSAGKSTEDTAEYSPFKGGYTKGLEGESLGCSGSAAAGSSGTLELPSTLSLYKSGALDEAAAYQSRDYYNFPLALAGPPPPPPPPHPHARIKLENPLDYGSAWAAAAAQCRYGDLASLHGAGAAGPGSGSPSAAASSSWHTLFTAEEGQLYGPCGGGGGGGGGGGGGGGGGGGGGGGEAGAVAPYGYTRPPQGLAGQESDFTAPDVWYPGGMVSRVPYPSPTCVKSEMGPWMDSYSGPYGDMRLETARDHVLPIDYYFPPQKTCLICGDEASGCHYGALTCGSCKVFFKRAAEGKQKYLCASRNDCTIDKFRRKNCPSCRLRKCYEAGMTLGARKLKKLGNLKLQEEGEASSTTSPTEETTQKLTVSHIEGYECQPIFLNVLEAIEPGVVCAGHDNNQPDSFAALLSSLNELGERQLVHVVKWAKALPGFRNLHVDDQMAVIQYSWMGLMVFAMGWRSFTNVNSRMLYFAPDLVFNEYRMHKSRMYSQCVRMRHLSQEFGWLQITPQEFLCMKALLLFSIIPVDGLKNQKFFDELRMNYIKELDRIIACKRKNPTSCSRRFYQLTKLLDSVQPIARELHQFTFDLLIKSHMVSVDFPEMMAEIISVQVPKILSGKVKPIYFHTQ
T1 sequence (Q96SW2 whole entry, looked up): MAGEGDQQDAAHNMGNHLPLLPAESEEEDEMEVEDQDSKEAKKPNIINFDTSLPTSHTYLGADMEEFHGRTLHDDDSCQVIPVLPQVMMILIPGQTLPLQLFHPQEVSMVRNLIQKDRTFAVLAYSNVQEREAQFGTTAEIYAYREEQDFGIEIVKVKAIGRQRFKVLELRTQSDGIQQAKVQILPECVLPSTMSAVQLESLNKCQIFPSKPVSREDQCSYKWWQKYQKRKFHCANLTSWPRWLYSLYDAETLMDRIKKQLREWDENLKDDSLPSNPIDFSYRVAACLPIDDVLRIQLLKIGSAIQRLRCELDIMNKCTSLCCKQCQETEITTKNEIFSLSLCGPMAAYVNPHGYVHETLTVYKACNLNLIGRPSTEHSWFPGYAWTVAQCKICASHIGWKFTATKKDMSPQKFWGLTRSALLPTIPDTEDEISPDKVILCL

[2] = biological target: T1, Protein cereblon/Androgen receptor; assay: Protac activity at CRBN/AR in human VCaP cells assessed as induction of AR degradation at 0.01 uM measured after 24 hrs by western blot analysis relative to control; format: cell-based
Method in brief: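 VCaP cells treated 24 h at 1, 10, 100 and 1000 nM; lysed in RIPA with protease/phosphatase inhibitors, run on 4–12% SDS-PAGE, blotted to PVDF. AR bands background-subtracted and normalized to loading control; degradation relative to DMSO, average of three independent experiments.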

[3] = biological target: T1, Protein cereblon/Androgen receptor; assay: Protac activity at CRBN/AR in human VCAP cells assessed as induction of AR degradation at 1 uM by western blot analysis relative to control; format: cell-based; conditions: time 24.0 hrs
[4] = biological target: T1, Protein cereblon/Androgen receptor; assay: Protac activity at CRBN/AR in human VCaP cells assessed as induction of AR degradation at 0.1 uM measured after 24 hrs by western blot analysis relative to control; format: cell-based
[5] = Plasma concentration in CB17 SCID mouse at 10 mg/kg, po measured after 6 hr by LC-MS/MS analysis; format: ADME, organism-based
Method in brief: (§1)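 Single oral gavage at 10 mg/kg in 100% PEG200 to non-tumor-bearing male mice; three mice per time point, blood collected at 1, 3 and 6 h, plasma obtained by centrifugation and measured by LC–MS/MS; reported as mean ± SD.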

[6] = Plasma concentration in CB17 SCID mouse at 10 mg/kg, po measured after 1 hr by LC-MS/MS analysis; format: ADME, organism-based; method in brief: as §1
[7] = Plasma concentration in CB17 SCID mouse at 10 mg/kg, po measured after 3 hr by LC-MS/MS analysis; format: ADME, organism-based; method in brief: as §1

| SMILES | Activity [1] [%] | Activity [2] [%] | Activity [3] [%] | Activity [4] [%] | concentration at 6 h [5] [ng/mL] | concentration at 1 h [6] [ng/mL] | concentration at 3 h [7] [ng/mL] |
| --- | --- | --- | --- | --- | --- | --- | --- |
| CC1(C)[C@H](NC(=O)c2ccc(C(=O)N3CCN(CC4CN(c5ccc6c(c5)C(=O)N(C5CCC(=O)NC5=O)C6=O)C4)CC3)cc2)C(C)(C)[C@H]1Oc1ccc(C#N)c(Cl)c1 (stereo partly drawn) | 65 | 92 | 79 | 96 |  |  |  |
| CC1(C)[C@H](NC(=O)c2ccc(C(=O)N3CCN(CC4CCN(c5ccc6c(c5)C(=O)N(C5CCC(=O)NC5=O)C6=O)CC4)CC3)cc2)C(C)(C)[C@H]1Oc1ccc(C#N)c(Cl)c1 (stereo partly drawn) | 76 |  | […] |  |  |  |  |
| CC1(C)[C@H](NC(=O)c2ccc(NCCCCCCNc3ccc4c(c3)C(=O)N(C3CCC(=O)NC3=O)C4=O)cc2)C(C)(C)[C@H]1Oc1ccc(C#N)c(Cl)c1 (stereo partly drawn) | 69 | 85 | 79 | 77 | 1.6 | 16.9 | 8 |
| CC1(C)[C@H](NC(=O)c2ccc(NCCCNc3ccc4c(c3)C(=O)N(C3CCC(=O)NC3=O)C4=O)cc2)C(C)(C)[C@H]1Oc1ccc(C#N)c(Cl)c1 (stereo partly drawn) | 0 | 25 | 70 | 63 |  |  |  |
| CC1(C)[C@H](NC(=O)c2ccc(NCCCCCNc3ccc4c(c3)C(=O)N(C3CCC(=O)NC3=O)C4=O)cc2)C(C)(C)[C@H]1Oc1ccc(C#N)c(Cl)c1 (stereo partly drawn) | 49 | 84 | 97 | 89 | 2.9 | 111 | 55.9 |
| N#Cc1ccc(O[C@H]2C[C@H](NC(=O)c3ccc(N4CCN(CC5CCN(c6ccc7c(c6)C(=O)N(C6CCC(=O)NC6=O)C7=O)CC5)CC4)cc3)C2)cc1Cl (stereo partly drawn) | < 5 | 30 | 39 | 25 |  |  |  |
| CC1(C)[C@H](NC(=O)c2ccc(N3CCN(CCCNc4ccc5c(c4)C(=O)N(C4CCC(=O)NC4=O)C5=O)CC3)cc2)C(C)(C)[C@H]1Oc1ccc(C#N)c(Cl)c1 (stereo partly drawn) | 22 | 37 | 53 | 54 | 96.9 | 267 | 254 |
| CC1(C)[C@H](NC(=O)c2ccc(NCCCCCCCNc3ccc4c(c3)C(=O)N(C3CCC(=O)NC3=O)C4=O)cc2)C(C)(C)[C@H]1Oc1ccc(C#N)c(Cl)c1 (stereo partly drawn) | 28 | 58 | 62 | 79 |  |  |  |
| CC1(C)[C@H](NC(=O)c2ccc(N3CCN(CC4CCN(c5ccc6c(c5)C(=O)N(C5CCC(=O)NC5=O)C6=O)CC4)CC3)cc2)C(C)(C)[C@H]1Oc1ccc(C#N)c(C(F)(F)F)c1 (stereo partly drawn) | 22 | 45 | 90 | 87 |  |  |  |
| CC1(C)[C@H](NC(=O)c2ccc(N3CCN(CCCNc4cccc5c4C(=O)N(C4CCC(=O)NC4=O)C5=O)CC3)cc2)C(C)(C)[C@H]1Oc1ccc(C#N)c(Cl)c1 (stereo partly drawn) | < 5 | < 5 | 9 | < 5 |  |  |  |
| CC1(C)[C@H](NC(=O)c2ccc(N3CCN(CCCCCNc4ccc5c(c4)C(=O)N(C4CCC(=O)NC4=O)C5=O)CC3)cc2)C(C)(C)[C@H]1Oc1ccc(C#N)c(Cl)c1 (stereo partly drawn) | 12 | 59 | 60 | 85 |  |  |  |
| CC1(C)[C@H](NC(=O)c2ccc(NCCCCNc3ccc4c(c3)C(=O)N(C3CCC(=O)NC3=O)C4=O)cc2)C(C)(C)[C@H]1Oc1ccc(C#N)c(Cl)c1 (stereo partly drawn) | 42 | 76 | 21 | 55 |  |  |  |
| CC1(C)[C@H](NC(=O)c2ccc(NCCCCCNc3cccc4c3C(=O)N(C3CCC(=O)NC3=O)C4=O)cc2)C(C)(C)[C@H]1Oc1ccc(C#N)c(Cl)c1 (stereo partly drawn) | < 5 | 9 | 38 | 36 |  |  |  |
| CC1(C)[C@H](NC(=O)c2ccc(NCCCCCCCCNc3ccc4c(c3)C(=O)N(C3CCC(=O)NC3=O)C4=O)cc2)C(C)(C)[C@H]1Oc1ccc(C#N)c(Cl)c1 (stereo partly drawn) | 48 | 76 | 73 | 82 |  |  |  |
| CC1(C)[C@H](NC(=O)c2ccc(N3CCN(CCCCNc4ccc5c(c4)C(=O)N(C4CCC(=O)NC4=O)C5=O)CC3)cc2)C(C)(C)[C@H]1Oc1ccc(C#N)c(Cl)c1 (stereo partly drawn) | 42 | 63 | 82 | 84 |  |  |  |
| CC1(C)[C@H](NC(=O)c2ccc(N3CCN(CC4CCN(c5ccc6c(c5)C(=O)N(C5CCC(=O)NC5=O)C6=O)CC4)CC3)cc2)C(C)(C)[C@H]1Oc1cnc(C#N)c(C(F)(F)F)c1 (stereo partly drawn) | 6 | 12 | 41 | 33 |  |  |  |
| CC1(C)[C@@H](NC(=O)c2ccc(N3CCN(CC4CCN(c5ccc6c(c5)C(=O)N(C5CCC(=O)NC5=O)C6=O)CC4)CC3)cc2)C[C@@H]1Oc1ccc(C#N)c(Cl)c1 (stereo partly drawn) | < 5 | 19 | 90 | 75 |  |  |  |
| CC1(C)[C@H](NC(=O)c2ccc(N3CCN(C4CN(c5ccc6c(c5)C(=O)N(C5CCC(=O)NC5=O)C6=O)C4)CC3)cc2)C(C)(C)[C@H]1Oc1ccc(C#N)c(Cl)c1 (stereo partly drawn) | 54 | 77 | 73 | 91 |  |  |  |
| CC1(C)[C@H](NC(=O)c2ccc(N3CCN(CCCCNc4cccc5c4C(=O)N(C4CCC(=O)NC4=O)C5=O)CC3)cc2)C(C)(C)[C@H]1Oc1ccc(C#N)c(Cl)c1 (stereo partly drawn) | 7 | 40 | 32 | 47 |  |  |  |
| CC1(C)[C@H](NC(=O)c2ccc(NCCCCCCNc3cccc4c3C(=O)N(C3CCC(=O)NC3=O)C4=O)cc2)C(C)(C)[C@H]1Oc1ccc(C#N)c(Cl)c1 (stereo partly drawn) | 10 | 22 | 48 | 43 |  |  |  |
| CC1(C)[C@H](NC(=O)c2ccc(N3CCN(CCNc4cccc5c4C(=O)N(C4CCC(=O)NC4=O)C5=O)CC3)cc2)C(C)(C)[C@H]1Oc1ccc(C#N)c(Cl)c1 (stereo partly drawn) | < 5 | 23 | 32 | 41 |  |  |  |

The remaining lines, values ahead:

| Activity [1] [%] | Activity [2] [%] | Activity [3] [%] | Activity [4] [%] | concentration at 6 h [5] [ng/mL] | concentration at 1 h [6] [ng/mL] | concentration at 3 h [7] [ng/mL] | SMILES |
| --- | --- | --- | --- | --- | --- | --- | --- |
| 13 | 30 | 57 | 38 |  |  |  | CC1(C)[C@H](NC(=O)c2ccc(N3CCC4(CCC(Nc5ccc6c(c5)C(=O)N(C5CCC(=O)NC5=O)C6=O)CC4)CC3)cc2)C(C)(C)[C@H]1Oc1ccc(C#N)c(Cl)c1 (stereo partly drawn) |
| 30 | 82 | 95 | 97 |  |  |  | CC1(C)[C@H](NC(=O)c2ccc(N3CCN(CC4CC5(C4)CN(c4ccc6c(c4)C(=O)N(C4CCC(=O)NC4=O)C6=O)C5)CC3)cc2)C(C)(C)[C@H]1Oc1ccc(C#N)c(Cl)c1 (stereo partly drawn) |
| 37 | 78 | 88 | 93 |  |  |  | CC1(C)[C@H](NC(=O)c2ccc(N3CCN(C4CC5(C4)CN(c4ccc6c(c4)C(=O)N(C4CCC(=O)NC4=O)C6=O)C5)CC3)cc2)C(C)(C)[C@H]1Oc1ccc(C#N)c(Cl)c1 (stereo partly drawn) |
| 14 | 38 | 80 | 67 |  |  |  | CC1(C)[C@H](NC(=O)c2ccc(N3CCN(C4CCC5(CC4)CCN(c4ccc6c(c4)C(=O)N(C4CCC(=O)NC4=O)C6=O)CC5)CC3)cc2)C(C)(C)[C@H]1Oc1ccc(C#N)c(Cl)c1 (stereo partly drawn) |
| 16 | 56 | 51 | 71 |  |  |  | CC1(C)[C@H](NC(=O)c2ccc(N3CCN(CC4CC5(CCN(c6ccc7c(c6)C(=O)N(C6CCC(=O)NC6=O)C7=O)C5)C4)CC3)cc2)C(C)(C)[C@H]1Oc1ccc(C#N)c(Cl)c1 (stereo partly drawn) |
| < 5 | 15 | 80 | 75 |  |  |  | CC1(C)[C@H](NC(=O)c2ccc(N3CCN(CC4CCN(c5ccc6c(c5)C(=O)N(C5CCC(=O)NC5=O)C6=O)CC4)CC3)cc2)C(C)(C)[C@H]1Oc1ccc(C#N)c(F)c1 (stereo partly drawn) |
| 15 | 48 | 82 | 73 |  |  |  | CC1(C)[C@H](NC(=O)c2ccc(N3CCN(C4CCC5(CC4)CN(c4ccc6c(c4)C(=O)N(C4CCC(=O)NC4=O)C6=O)C5)CC3)cc2)C(C)(C)[C@H]1Oc1ccc(C#N)c(Cl)c1 (stereo partly drawn) |
| 71 | 83 | 83 | 95 |  |  |  | CC1(C)[C@H](NC(=O)c2ccc(C(=O)N3CCN(C4CN(c5ccc6c(c5)C(=O)N(C5CCC(=O)NC5=O)C6=O)C4)CC3)cc2)C(C)(C)[C@H]1Oc1ccc(C#N)c(Cl)c1 (stereo partly drawn) |
| 38 | 80 | 84 | 87 |  |  |  | CC1(C)[C@H](NC(=O)c2ccc(N3CCN(C4CC5(CCN(c6ccc7c(c6)C(=O)N(C6CCC(=O)NC6=O)C7=O)C5)C4)CC3)cc2)C(C)(C)[C@H]1Oc1ccc(C#N)c(Cl)c1 (stereo partly drawn) |
| 58 | 83 | 76 | 79 | 604 | 1240 | 919 | CC1(C)[C@H](NC(=O)c2ccc(N3CCN(CCNc4ccc5c(c4)C(=O)N(C4CCC(=O)NC4=O)C5=O)CC3)cc2)C(C)(C)[C@H]1Oc1ccc(C#N)c(Cl)c1 (stereo partly drawn) |
| 0 | 16 | 88 | 82 |  |  |  | CC1(C)[C@H](NC(=O)c2ccc(N3CCC4(CC3)CC(Nc3ccc5c(c3)C(=O)N(C3CCC(=O)NC3=O)C5=O)C4)cc2)C(C)(C)[C@H]1Oc1ccc(C#N)c(Cl)c1 (stereo partly drawn) |
